In ChEMBL document CHEMBL1143122, “Novel analogs of D-e-MAPP and B13. Part 1: synthesis and evaluation as potential anticancer agents” (Bioorg Med Chem, 2008):

Legend:
SN12C = assay: Antiproliferative activity against human SN12C cells after 48 hrs; format: functional
Outline: (§1)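 NCI 60-cell screen. Cells were grown in RPMI 1640 with 5% FBS and 2 mM L-glutamine, then plated at 5,000–40,000 cells/well according to doubling time and preincubated for 24 h at 37 °C in 5% CO2. Compounds were dissolved in DMSO at 400× the top final concentration and tested at five 10-fold dilutions from 10−4 to 10−8 M for 48 h. Growth was read spectrophotometrically; GI50 is 50% net protein reduction.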

SNB-75 = assay: Antiproliferative activity against human SNB75 cells after 48 hrs; format: functional; conditions: SNB-75, 48 h; outline: as §1
COLO 205 = assay: Antiproliferative activity against human COLO205 cells after 48 hrs; format: functional; conditions: COLO 205, 48 h; outline: as §1
SK-OV-3 = assay: Antiproliferative activity against human SKOV3 cells after 48 hrs; format: functional; conditions: SK-OV-3, 48 h; outline: as §1
[1] = Antiproliferative activity against human […] cells after 48 hrs; format: functional; outline: as §1
786-0 = assay: Antiproliferative activity against human 786-0 cells after 48 hrs; format: functional; conditions: 786-0, 48 h; outline: as §1
BT-549 = assay: Antiproliferative activity against human BT549 cells after 48 hrs; format: functional; conditions: BT-549, 48 h; outline: as §1
NCI-H23 = assay: Antiproliferative activity against human NCI-H23 cells after 48 hrs; format: functional; conditions: NCI-H23, 48 h; outline: as §1
HT-29 = assay: Antiproliferative activity against human HT29 cells after 48 hrs; format: functional; conditions: HT-29, 48 h; outline: as §1
TK-10 = assay: Antiproliferative activity against human TK10 cells after 48 hrs; format: functional; conditions: TK-10, 48 h
Outline: (§2)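 NCI 60-cell-line screen. Lines grown in RPMI 1640 with 5% fetal bovine serum and 2 mM L-glutamine, plated at 5,000–40,000 cells/well according to doubling time, left 24 h at 37 °C in 5% CO2. Drug stocks in DMSO at 400-fold the top final concentration. Five 10-fold dilutions, 10−4 to 10−8 M, incubated 48 h. Growth read spectrophotometrically as net protein; GI50 taken as 50% reduction.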

IGROV-1 = assay: Antiproliferative activity against human IGROV1 cells after 48 hrs; format: functional; conditions: IGROV-1, 48 h; outline: as §1
DU-145 = assay: Antiproliferative activity against human DU145 cells after 48 hrs; format: functional; conditions: DU-145, 48 h; outline: as §1
T47D = assay: Antiproliferative activity against human T47D cells after 48 hrs; format: functional; outline: as §2
NCI-H460 = assay: Antiproliferative activity against human NCI-H460 cells after 48 hrs; format: functional; conditions: NCI-H460, 48 h; outline: as §1
HCC 2998 = assay: Antiproliferative activity against human HCC2998 cells after 48 hrs; format: functional; conditions: HCC 2998, 48 h; outline: as §1
CAKI-1 = assay: Antiproliferative activity against human CAKI1 cells after 48 hrs; format: functional; conditions: CAKI-1, 48 h; outline: as §1
Hs-578T = assay: Antiproliferative activity against human HS578T cells after 48 hrs; format: functional; outline: as §1
SF-268 = assay: Antiproliferative activity against human SF268 cells after 48 hrs; format: functional; conditions: SF-268, 48 h; outline: as §1
U-251 = assay: Antiproliferative activity against human U251 cells after 48 hrs; format: functional; conditions: U-251, 48 h; outline: as §2
HOP-62 = assay: Antiproliferative activity against human HOP62 cells after 48 hrs; format: functional; conditions: HOP-62, 48 h; outline: as §1
SK-MEL-5 = assay: Antiproliferative activity against human SKMEL5 cells after 48 hrs; format: functional; conditions: SK-MEL-5, 48 h; outline: as §1
NCI-H226 = assay: Antiproliferative activity against human NCI-H226 cells after 48 hrs; format: functional; conditions: NCI-H226, 48 h; outline: as §1
NCI-H322M = assay: Antiproliferative activity against human NCI-H322M cells after 48 hrs; format: functional; outline: as §1
MCF7 = assay: Drug level in human MCF7 cells at 10 uM per 10^6 cells after 0.5 hrs; format: ADME, cell-based; conditions: mcf7, 0.5 h
Outline: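 MCF7 cells kept in RPMI 1640 with 10% fetal calf serum at 37 °C, 5% CO2, then treated with 10 μM analog. Intracellular analog measured over time by HPLC-MS in positive-ion MRM mode. Quantified against calibration curves made by spiking an artificial matrix with standards plus internal standard, using analyte/IS peak-area ratios and linear regression. Reported as pmol per 1×10^6 cells.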

UO-31 = assay: Antiproliferative activity against human UO31 cells after 48 hrs; format: functional; conditions: UO-31, 48 h; outline: as §2
SF-295 = assay: Antiproliferative activity against human SF295 cells after 48 hrs; format: functional; conditions: SF-295, 48 h; outline: as §1
[2] = Antiproliferative activity against human NCI-ADR-RES cells after 48 hrs; format: functional; outline: as §1
SW-620 = assay: Antiproliferative activity against human SW620 cells after 48 hrs; format: functional; conditions: SW-620, 48 h; outline: as §2
[3] = read-out: Log LC50 (the source's name) (converted)

C[C@H](NC(=O)CCCCCCCCCCCCCCC[n+]1ccccc1)[C@H](O)c1ccccc1.[Br-]
GI50 (SN12C): 3.47 µM | LC50 (50% net cell kill) (SN12C): 47.9 µM | TGI (SN12C; read-out: Log TGI (converted)): 14.8 µM | GI50 (SNB-75): 1.7 µM | CC50 (SNB-75; [3]): 38 µM | TGI (SNB-75; read-out: Log TGI (converted)): 11.2 µM | GI50 (COLO 205): 1.05 µM | CC50 (COLO 205; [3]): 31.6 µM | TGI (COLO 205; read-out: Log TGI (converted)): 4.9 µM | GI50 (SK-OV-3): 3.31 µM | CC50 (SK-OV-3; [3]): 35.5 µM | TGI (SK-OV-3; read-out: Log TGI (converted)): 12 µM | GI50 [1]: 3.63 µM | LC50 [1]: 42.7 µM | TGI ([1]; read-out: Log TGI (converted)): 14.8 µM | GI50 (786-0): 10.2 µM | CC50 (786-0; [3]): 49 µM | TGI (786-0; read-out: Log TGI (converted)): 22.4 µM | LC50 (BT-549): 8.71 µM | TGI (BT-549; read-out: Log TGI (converted)): 0.851 µM | GI50 (NCI-H23): 2.95 µM | CC50 (NCI-H23; [3]): 49 µM | TGI (NCI-H23; read-out: Log TGI (converted)): 15.5 µM | GI50 (HT-29): 1.32 µM | LC50 (HT-29): 34.7 µM | TGI (HT-29; read-out: Log TGI (converted)): 11.7 µM | GI50 (TK-10): 14.5 µM | CC50 (TK-10; [3]): 56.2 µM | TGI (TK-10; read-out: Log TGI (converted)): 28.2 µM | GI50 (IGROV-1): 3.16 µM | LC50 (IGROV-1): 57.5 µM | TGI (IGROV-1; read-out: Log TGI (converted)): 15.8 µM | GI50 (DU-145): 12.6 µM | CC50 (DU-145; [3]): 50.1 µM | TGI (DU-145; read-out: Log TGI (converted)): 25.1 µM | GI50 (T47D): 0.933 µM | CC50 (T47D; [3]): 58.9 µM | TGI (T47D; read-out: Log TGI (converted)): 10.7 µM | GI50 (NCI-H460): 2.82 µM | CC50 (NCI-H460; [3]): 41.7 µM | TGI (NCI-H460; read-out: Log TGI (converted)): 13.2 µM | GI50 (HCC 2998): 1.55 µM | CC50 (HCC 2998; [3]): 30.9 µM | TGI (HCC 2998; read-out: Log TGI (converted)): 7.41 µM | GI50 (CAKI-1): 14.1 µM | CC50 (CAKI-1; [3]): 53.7 µM | TGI (CAKI-1; read-out: Log TGI (converted)): 27.5 µM | GI50 (Hs-578T): 3.24 µM | LC50 (Hs-578T): > 100 µM | TGI (Hs-578T; read-out: Log TGI (converted)): 13.5 µM | GI50 (SF-268): 3.24 µM | LC50 (SF-268): 43.7 µM | TGI (SF-268; read-out: Log TGI (converted)): 13.2 µM | GI50 (U-251): 2.95 µM | CC50 (U-251; [3]): 38.9 µM | TGI (U-251; read-out: Log TGI (converted)): 13.8 µM | GI50 (HOP-62): 7.08 µM | CC50 (HOP-62; [3]): 44.7 µM | TGI (HOP-62; read-out: Log TGI (converted)): 20.4 µM | GI50 (SK-MEL-5): 1.62 µM | CC50 (SK-MEL-5; [3]): 9.55 µM | TGI (SK-MEL-5; read-out: Log TGI (converted)): 3.89 µM | GI50 (NCI-H226): 6.46 µM | CC50 (NCI-H226; [3]): 89.1 µM | TGI (NCI-H226; read-out: Log TGI (converted)): 26.9 µM | GI50 (NCI-H322M): 14.5 µM | CC50 (NCI-H322M; [3]): 52.5 µM | TGI (NCI-H322M; read-out: Log TGI (converted)): 31.6 µM | Drug uptake (MCF7): 800 pmol | GI50 (UO-31): 28.8 µM | LC50 (UO-31): > 100 µM | TGI (UO-31; read-out: Log TGI (converted)): 95.5 µM | GI50 (SF-295): 14.5 µM | LC50 (SF-295): 53.7 µM | TGI (SF-295; read-out: Log TGI (converted)): 27.5 µM | GI50 [2]: > 100 µM | LC50 [2]: > 100 µM | TGI ([2]; read-out: Log TGI (converted)): > 100 µM | GI50 (SW-620): 6.92 µM | LC50 (concentration killing 50% of cells) (SW-620): 45.7 µM | TGI (SW-620; read-out: Log TGI (converted)): 20 µM
